Measurements as given in ChEMBL document CHEMBL1122502, “9-acridinyl and 2-methoxy-6-chloro-9-acridinyl derivatives of aliphatic di-, tri-, and tetraamines. Chemistry, cytostatic activity, and schistosomicidal activity” (1983).

Columns and labels:
Type in all cases: functional, Mus musculus
[1] = In vitro for cytostatic activity against Cloudman melanoma S91 cells at 1.0 uM concentration.
Summary of the method: (§1)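 Cloudman melanoma S91 cells (doubling time 36 h), 0.1×10^6 per flask, pre-grown 72 h at 37 °C in Ham's F10 with 15% horse serum, 2.5% fetal bovine serum, 8 mM glutamine, penicillin and streptomycin. Medium then replaced with compound at final 0.1, 0.5 or 1.0 μM, with 0.1% DMSO in test and control. After 72 h more, cells trypsinized and counted. Triplicate cultures; cell number given as % of control.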

[2] = Compound was tested in vitro for cytostatic activity against Cloudman melanoma S91 cells at 0.1 uM concentration; summary of the method: as §1
[3] = Compound was tested in vitro for cytostatic activity against Cloudman melanoma S91 cells at 0.5 uM concentration; summary of the method: as §1

Row | SMILES | Cell number (% of control) [1] [%] | Cell number (% of control) [2] [%] | Control [3] [%]
1 | Cl.Cl.c1ccc2c(NCCCCCCNc3c4ccccc4nc4ccccc34)c3ccccc3nc2c1 | 39 | – | –
2 | COc1ccc2nc3cc(Cl)ccc3c(NCCCNCCCNc3c4ccccc4nc4ccccc34)c2c1.Cl | 3 | 66 | –
3 | COc1ccc2nc3cc(Cl)ccc3c(NCCCN3CCN(CCCNc4c5ccccc5nc5ccccc45)CC3)c2c1.Cl | 20 | 50 | –
4 | COc1ccc2nc3cc(Cl)ccc3c(NCCCCCCN)c2c1.Cl.Cl.Cl | 105 | 105 | –
5 | COc1ccc2nc3cc(Cl)ccc3c(NCCCNCCCN)c2c1.Cl | 28 | – | –
6 | COc1ccc2nc3cc(Cl)ccc3c(NCCCCCCCCNc3c4ccccc4nc4ccccc34)c2c1.Cl.Cl.Cl | 44 | – | –
7 | COc1ccc2nc3cc(Cl)ccc3c(NCCCN3CCN(CCCN)CC3)c2c1.Cl | 78 | – | –
8 | Cl.c1ccc2c(NCCCNCCCNc3c4ccccc4nc4ccccc34)c3ccccc3nc2c1 | 31 | 103 | –
9 | COc1ccc2nc3cc(Cl)ccc3c(NCCCN3CCN(CCCNc4c5ccc(Cl)cc5nc5ccc(OC)cc45)CC3)c2c1.Cl | 43 | – | –
10 | Cl.c1ccc2c(NCCCN3CCN(CCCNc4c5ccccc5nc5ccccc45)CC3)c3ccccc3nc2c1 | 2 | 24 | –
11 | Cl.Cl.c1ccc2c(NCCN3CCNCC3)c3ccccc3nc2c1 | 30 | – | –
12 | COc1ccc2nc3cc(Cl)ccc3c(NCCCNCCCNc3c4ccc(Cl)cc4nc4ccc(OC)cc34)c2c1.Cl | 0 | 85 | 16
13 | COc1ccc2nc3cc(Cl)ccc3c(NCCCCCCNc3c4ccccc4nc4ccccc34)c2c1.Cl.Cl.Cl | 49 | – | –
14 | COc1ccc2nc3cc(Cl)ccc3c(NCCCCCCNc3c4ccc(Cl)cc4nc4ccc(OC)cc34)c2c1.Cl.Cl.Cl.Cl | 83 | – | –
15 | Cl.Cl.NCCCCCCNc1c2ccccc2nc2ccccc12 | 95 | – | –
16 | Cl.NCCCN1CCN(CCCNc2c3ccccc3nc3ccccc23)CC1 | 3 | 39 | –
17 | COc1ccc2nc3cc(Cl)ccc3c(NCCCCCCCCN)c2c1.Cl.Cl.Cl | 86 | – | –
18 | CCNCCCCCCNc1c2ccccc2nc2ccccc12.Cl.Cl | 7 | 102 | –
